Key:
α1‐AR = assay: PE‐induced IP3 production; assay type: cell-based, human; details: 1 μmol/L PE; for effect of α1‐AR antagonist on PE‐induced IP3 production: antagonist 10 μmol/L, 30 minutes, 37°C, Figure 5E
ACKR3 = ACKR3 (Homo sapiens, UniProt P25106); assay: PRESTO‐Tango β‐arrestin 2 recruitment assay for ACKR3; assay type: cell-based; details: HTLA cells, overnight, 37°C, n=3
rat mesenteric arteries [1] = details: isolated mesenteric rat arteries; cited from earlier work
ACKR3:α1B‐AR = assay: PLA, ACKR3:α1B‐AR interaction in hVSMCs; assay type: cell-based, human; details: peptide 10 μmol/L, 30 minutes, 37°C; vs vehicle; Figure 8B; n=3
Outline: (§1)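 hVSMCs got vehicle or test peptide (10 μmol/L, 30 min, 37°C), were washed, fixed in 4% PFA (15 min, RT) and blocked overnight at 4°C in 3% BSA/PBS. Receptor‐specific primaries (1:500) ran 105 min at 37°C, then PLA probes (1:5) 60 min, ligation 30 min and amplification 100 min, all at 37°C. DAPI‐mounted spots were counted per cell from 10 images per condition per experiment.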

rat mesenteric arteries [2] = assay: Pressure myography, PE‐induced vasoconstriction of isolated mesenteric arteries; set-up: species or system rat (Sprague‐Dawley); details: TM peptide 100 μmol/L vs vehicle; 80 mm Hg; Figure 9G; n=3
Outline: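 Mesenteric arteries from male Sprague-Dawley rats (isoflurane 3.5% anaesthesia) kept in bicarbonate salt buffer (130 mmol/L NaCl, 4.7 mmol/L KCl, 5.5 mmol/L d-glucose, 1.16 mmol/L CaCl₂), gassed 95% O₂/5% CO₂, 37°C. Vessels pressurized to 80 mm Hg, pretreated with vehicle or test peptide (10 or 100 μmol/L). Cumulative PE added to bath; dose-response curves fitted by nonlinear regression.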

ACKR3:α1A‐AR = assay: PLA, ACKR3:α1A‐AR interaction in hVSMCs; assay type: cell-based, human; details: peptide 10 μmol/L, 30 minutes, 37°C; vs vehicle; Figure 8B; n=3
Outline: as §1

ACKR3:α1D‐AR = assay: PLA, ACKR3:α1D‐AR interaction in hVSMCs; assay type: cell-based, human; details: peptide 10 μmol/L, 30 minutes, 37°C; vs vehicle; Figure 8B; n=3
Outline: as §1

ACKR3:CXCR4 = assay: PLA, ACKR3:CXCR4 interaction in hVSMCs; assay type: cell-based, human; details: peptide 10 μmol/L, 30 minutes, 37°C; vs vehicle; Figure 8B; n=3
Outline: as §1

CXCR4:α1B‐AR = assay: PLA, CXCR4:α1B‐AR interaction in hVSMCs; assay type: cell-based, human; details: peptide 10 μmol/L, 30 minutes, 37°C; vs vehicle; Figure 8B; n=3
Outline: as §1

CXCR4:α1D‐AR = assay: PLA, CXCR4:α1D‐AR interaction in hVSMCs; assay type: cell-based, human; details: peptide 10 μmol/L, 30 minutes, 37°C; vs vehicle; Figure 8B; n=3
Outline: as §1

α1b‐AR = assay: PRESTO‐Tango β‐arrestin 2 recruitment assay for α1b‐AR; assay type: cell-based; details: PE plus 10 μmol/L TM peptide; HTLA cells, overnight, 37°C; Figure 9C; n=3
Outline: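 HTLA cells were transfected with the α1B‐AR‐Tango plasmid (1.5 μg, Lipofectamine 3000). The next day they were replated at 1×10⁵/well on poly‐L‐lysine and left to attach for ≥4 h. PE ± 10 μmol/L test peptide, made at twice final concentration in medium, was added 1:1 and incubated overnight at 37°C. Luminescence was read with Bright‐Glo in HBSS/20 mmol/L HEPES, as % of RLU at […].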

Chain of ACKR3 (P25106 whole entry): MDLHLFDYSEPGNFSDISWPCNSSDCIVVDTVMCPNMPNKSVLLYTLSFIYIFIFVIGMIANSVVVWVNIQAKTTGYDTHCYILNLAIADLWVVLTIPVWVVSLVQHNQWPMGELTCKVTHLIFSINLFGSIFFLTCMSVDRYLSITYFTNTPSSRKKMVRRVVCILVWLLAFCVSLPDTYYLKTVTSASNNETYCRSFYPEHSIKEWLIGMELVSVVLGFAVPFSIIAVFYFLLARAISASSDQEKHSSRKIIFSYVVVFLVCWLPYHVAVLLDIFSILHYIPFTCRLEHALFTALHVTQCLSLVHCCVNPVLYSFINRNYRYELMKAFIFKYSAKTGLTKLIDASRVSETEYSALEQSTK

Compound	effect of α1‐AR antagonist on PE‐induced IP3 production (α1‐AR; 5 minutes, n=3)	effect of TM peptide on PLA signals for ACKR3:α1B‐AR (ACKR3:α1B‐AR)	effect of TM peptide on PLA signals for ACKR3:α1A‐AR (ACKR3:α1A‐AR)	effect of TM peptide on PLA signals for ACKR3:α1D‐AR (ACKR3:α1D‐AR)	effect of TM peptide on PLA signals for ACKR3:CXCR4 (ACKR3:CXCR4)	effect of TM peptide on PLA signals for CXCR4:α1B‐AR (CXCR4:α1B‐AR)	effect of TM peptide on PLA signals for CXCR4:α1D‐AR (CXCR4:α1D‐AR)	other results
COc1cc2nc(N3CCN(C(=O)c4ccco4)[C@H]4CCCC[C@H]43)nc(N)c2cc1OC (racemic) [cyclazosin, Cyclazosin]	could be inhibited	–	–	–	–	–	–	–
COc1ccccc1N1CCN(CCN2C(=O)CC3(CCCC3)CC2=O)CC1 [BMY 7378]	could be inhibited	–	–	–	–	–	–	–
CNC[C@H](O)c1cccc(O)c1 [PE, Phenylephrine]	–	–	–	–	–	–	–	increase of cellular IP3 concentrations on PE stimulation after NT siRNA (α1‐AR; hVSMCs incubated with NT siRNA, Figure 5D, n=4): 4.8 fold; increase of cellular IP3 concentrations on PE stimulation (α1‐AR; hVSMCs without siRNA, 5 minutes, Figure 2B, n=3): 5.3 fold
Cc1ccc(N(CC2=NCCN2)c2cccc(O)c2)cc1 [phentolamine, Phentolamine]	could be inhibited	–	–	–	–	–	–	–
CXCL11: natural ACKR3 agonist; chemokine, from Protein Foundry	–	–	–	–	–	–	–	EC50 (ACKR3; read-out: EC50 for β‐arrestin 2 recruitment to ACKR3, agonist, luminescence, Figure 2A, mean±SEM): 16.5 ± 4.9 nM
CXCL12: natural ACKR3 agonist; cognate ligand of CXCR4 and ACKR3, from Protein Foundry	–	–	–	–	–	–	–	CXCL12 effect on PE‐induced signaling in the presence of the TM2 peptide (α1‐AR; hVSMCs, TM2 10 μmol/L plus CXCL12 1 μmol/L, Figure 9E): did not enhance PE‐induced signaling; effect on PE‐induced vasoconstriction (rat mesenteric arteries [1]): attenuates PE‐induced vasoconstriction
DDDLHVTQCLSLVHCCVNPVLYSFIN [TM7]	–	did not alter signals	significantly increased the number of PLA signals for ACKR3:α1A‐AR complexes	did not alter signals	reduced after incubation with all TM peptide analogs (TM2>TM4>TM7)	did not significantly affect signals	did not significantly affect signals	effect of TM peptide on potency of PE to induce vasoconstriction (significance) (rat mesenteric arteries [2]): P>0.05 versus vehicle
VVCILWLLAFCVSLPDTYYLDD [TM4]	–	reduced PLA signals for ACKR3:α1B‐AR complexes	without affecting ACKR3:α1A/D‐AR interactions	without affecting ACKR3:α1A/D‐AR interactions	reduced after incubation with all TM peptide analogs (TM2>TM4>TM7)	increased signals for CXCR4:α1B‐AR complexes	did not affect signals for CXCR4:α1D‐AR complexes	effect of TM peptide on potency of PE to induce vasoconstriction (significance) (rat mesenteric arteries [2]): P>0.05 versus vehicle
YILNLAIADLWVVLTIPVWVVDDD [TM2]	–	significantly reduced PLA signals	did not affect signals for ACKR3:α1A‐AR complexes	significantly reduced PLA signals	reduced after incubation with all TM peptide analogs (TM2>TM4>TM7)	increased signals for CXCR4:α1B‐AR complexes	did not affect signals for CXCR4:α1D‐AR complexes	effect of TM peptide on PE‐induced β‐arrestin 2 recruitment to α1b‐AR (α1b‐AR): did not inhibit β‐arrestin 2 recruitment to recombinant α1b‐AR on PE stimulation; activation of ACKR3 by TM peptide (β‐arrestin 2 recruitment) (ACKR3; peptide alone, Figure 9A): without intrinsic agonist activity within the tested range of concentrations

Reference: publication PMC5586474 (Journal of the American Heart Association: Cardiovascular …, 2017)
